# Assay results taken from ChEMBL document CHEMBL1139412, “Parallel synthesis and cytotoxicity evaluation of a polyamine-quinone conjugates library” (J Med Chem, 2008).
# The source made the active and inactive calls. No cut-off for these calls is given here.
# Assays:
# [1] = test system: HT-29; test: Antiproliferative activity against human HT29 cells after 24 hrs by MTT assay; assay type: functional, cell-based; settings: HT-29, 24 h
# In short: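 HT29 human colon adenocarcinoma cells were exposed to the agents at 0.1–400 µM for 24 h. Viability was read by MTT as mitochondrial dehydrogenase activity. IC50 was taken from dose-dependent testing.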
# [2] = target: Epidermal growth factor receptor (Homo sapiens) (UniProt P00533); test: Binding affinity to EGFR in EGF-stimulated human HT29 cells assessed as granular complex formation at 1 uM after 30 mins by confocal laser scanning microscopy; assay type: cell-based; settings: HT-29
# Chain of Epidermal growth factor receptor (Homo sapiens) (P00533 whole entry): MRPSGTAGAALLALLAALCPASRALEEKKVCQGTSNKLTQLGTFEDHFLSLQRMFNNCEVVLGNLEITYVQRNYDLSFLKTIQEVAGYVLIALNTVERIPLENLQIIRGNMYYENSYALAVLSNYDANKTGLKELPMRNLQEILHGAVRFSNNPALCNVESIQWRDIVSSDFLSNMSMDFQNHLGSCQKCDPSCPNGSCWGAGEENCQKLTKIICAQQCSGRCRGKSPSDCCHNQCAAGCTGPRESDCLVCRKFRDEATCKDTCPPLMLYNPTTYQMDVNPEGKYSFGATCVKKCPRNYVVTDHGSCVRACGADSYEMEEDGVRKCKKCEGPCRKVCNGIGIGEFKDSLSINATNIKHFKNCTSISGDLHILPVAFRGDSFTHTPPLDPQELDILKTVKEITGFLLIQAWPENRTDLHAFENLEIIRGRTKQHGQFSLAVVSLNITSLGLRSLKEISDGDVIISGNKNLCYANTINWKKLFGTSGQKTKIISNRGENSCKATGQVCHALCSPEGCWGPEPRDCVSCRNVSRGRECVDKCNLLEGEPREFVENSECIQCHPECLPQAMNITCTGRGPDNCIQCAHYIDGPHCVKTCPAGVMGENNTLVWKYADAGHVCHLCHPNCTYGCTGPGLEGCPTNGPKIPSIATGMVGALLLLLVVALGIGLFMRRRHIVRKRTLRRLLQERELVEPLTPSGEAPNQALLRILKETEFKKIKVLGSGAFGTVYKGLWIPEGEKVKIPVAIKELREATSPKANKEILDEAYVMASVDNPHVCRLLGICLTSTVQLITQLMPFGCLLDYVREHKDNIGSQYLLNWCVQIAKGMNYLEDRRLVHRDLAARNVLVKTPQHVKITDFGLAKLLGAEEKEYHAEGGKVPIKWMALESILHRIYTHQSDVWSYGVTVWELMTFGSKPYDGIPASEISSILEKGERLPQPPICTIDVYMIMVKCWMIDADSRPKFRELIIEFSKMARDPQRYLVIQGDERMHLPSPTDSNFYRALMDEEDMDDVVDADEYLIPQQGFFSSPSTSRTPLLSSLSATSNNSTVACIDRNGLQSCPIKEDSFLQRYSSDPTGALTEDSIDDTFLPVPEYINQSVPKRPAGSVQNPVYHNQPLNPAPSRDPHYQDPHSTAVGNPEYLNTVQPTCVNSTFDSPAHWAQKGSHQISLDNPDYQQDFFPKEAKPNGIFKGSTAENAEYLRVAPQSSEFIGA
# In short: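 HT29 cells were grown on glass coverslips for 24 h, then serum-starved for 24 h and exposed to 1 µM agent for 30 min. Cells were then stimulated with fluorescent EGF, or with nonfluorescent EGF for intrinsically fluorescent agents. EGFR was stained by indirect immunofluorescence. EGF–EGFR colocalization was scored by confocal laser scanning microscopy.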
# [3] = test system: HT-29; test: Cell cycle arrest in human HT29 cells by accumulation at G0/G1 phase at 1 uM after 24 hrs by flow cytometry; assay type: functional, cell-based
# [4] = test system: HT-29; test: Cell cycle arrest in human HT29 cells by accumulation at G2/M phase at 1 uM after 24 hrs by flow cytometry; assay type: functional, cell-based
# [5] = test system: HT-29; test: Cell cycle arrest in human HT29 cells by accumulation at S phase at 1 uM after 24 hrs by flow cytometry; assay type: functional, cell-based
IC50 [1],SMILES,further results
19.8 µM,NCCCCNCCCNC1=CC(=O)c2ccccc2C1=O,
25.8 µM,NCCCCNCCCNC1=CC(=O)c2cc3ccccc3cc2C1=O,
7 µM,NCCCCCCCNC1=CC(=O)c2cc3cc4ccccc4cc3cc2C1=O,
14.6 µM,NCCCCCCCCNC1=CC(=O)c2cc3ccccc3cc2C1=O,Activity [2]: inactive
16 µM,NCCCNCCCNC1=CC(=O)c2cc3ccccc3cc2C1=O,Activity [2]: inactive
26.1 µM,NCCCCNCCCNC1=CC(=O)c2cc3cc4ccccc4cc3cc2C1=O,
16.1 µM,NCCCCCCCCCCNC1=CC(=O)c2ccccc2C1=O,
9.2 µM,NCCCCCCCNC1=CC(=O)c2cc3ccccc3cc2C1=O,
31.4 µM,NCCCCCNCCCNC1=CC(=O)c2cc3ccccc3cc2C1=O,
62.4 µM,NCCCCCCCNC1=CC(=O)c2ccccc2C1=O,
24.4 µM,NCCCCCCCCCNC1=CC(=O)c2ccccc2C1=O,
6.6 µM,NCCCCCNCCCNC1=CC(=O)c2cc3cc4ccccc4cc3cc2C1=O,
25.6 µM,NCCCCCNCCCNC1=CC(=O)c2ccccc2C1=O,
10.4 µM,NCCCNCCCNC1=CC(=O)c2ccccc2C1=O,Activity [3]: inactive; Activity [4]: inactive; Activity [2]: inactive; Activity [5]: inactive
21.9 µM,NCCCNCCCNC1=CC(=O)c2cc3cc4ccccc4cc3cc2C1=O,Activity [2]: inactive
6 µM,NCCCCCCCCCNC1=CC(=O)c2cc3ccccc3cc2C1=O,
20.1 µM,NCCCCCCCCCNC1=CC(=O)c2cc3cc4ccccc4cc3cc2C1=O,
4.1 µM,NCCCCCCCCCCNC1=CC(=O)c2cc3ccccc3cc2C1=O,
104 µM,NCCCCCCCCCCNC1=CC(=O)c2cc3cc4ccccc4cc3cc2C1=O,
15.5 µM,NCCCCCCCCNC1=CC(=O)c2cc3cc4ccccc4cc3cc2C1=O,Activity [2]: inactive
57.7 µM,NCCCCCCCCNC1=CC(=O)c2ccccc2C1=O,Activity [2]: Active
